The results in this text go back to ChEMBL document CHEMBL4513216, “Probing the Open Global Health Chemical Diversity Library for Multistage-Active Starting Points for Next-Generation Antimalarials” (ACS Infect Dis, 2020).

A short description of the data set: Toxicity liver stage against HepG2, at 10uM. The data set is classed as cell-based. Also on record: test concentration 10 uM, cell line HepG2-A16-CD81EGFP. The settings on record: human, HepG2-A16-CD81EGFP cells; read-out: INHIBITION
A digest of the protocol: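 Uninfected HepG2-A16-CD81EGFP cells, 3 × 10^3 per well, 1536-well, plated on prespotted compound at 10 μM final, parasite-free screening media added to match infected plates; puromycin 10 μM positive, DMSO 0.5% negative; run in parallel with 48 h PbLuc assay at 37 °C, 5% CO2; viability by CellTiter-Glo luminescence, normalized to controls.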
On to `Cc1nc(N(C)C)nc(C)c1NC(=O)c1ccccc1C(F)(F)F`, for which the cytotoxicity at 10 µM was -1.94%.

As to `CC(C)CN1C[C@H]2CCN(C(=O)NC3CCCC3)CC[C@H]2S1(=O)=O`, the cytotoxicity at 10 µM is 7.31%.

As to `O=c1[nH]c2c(c(=O)n1C1CCCCC1)CCC2Nc1ccc(Cl)cc1` (stereo unspecified), the cytotoxicity at 10 µM is 9.78%. Next, `CC(C)Cc1nc(OCC(=O)O)c(C#N)c2c1CCC2`: -5.93%; `CN1CCN(C(=O)c2cc(NC(=O)c3ccccc3)n(C)n2)CC1`: 4.07%; `O=C(NCCCO)c1nnsc1-c1ccccc1`: 7.47%. Next, `Cc1cc(C(=O)NCC(C)C)c2c(C3CCCN3)noc2n1` (stereo unspecified): 7.05%; `O=C1NC2(Cc3ccccc31)CN(CC1CCNC1)C2` (stereo unspecified): 9.76%; `OCc1c(Cl)ncn1-c1ccccc1`: -8.99%. For the compound `NC(=O)CS(=O)(=O)Cc1csc(-c2ccccc2)n1`, the cytotoxicity at 10 µM is -9.59%.

Turning to `Cc1noc(C2CCCN(C(=O)c3cc(Cl)cn3C)C2)n1` (stereo unspecified), the cytotoxicity at 10 µM worked out at 1.33%. Next, `Cc1nc(NCc2nnc(C)n2C)c2c(CC(C)C)csc2n1`: 9.56%.

`Cc1nc(CCCNC(=O)c2cc(F)ccc2O)n[nH]1`: the cytotoxicity at 10 µM was -5.32%. As for `CC(C)(C)CCCC(=O)Nc1ccnn1C1CCS(=O)(=O)C1` (stereo unspecified), the cytotoxicity at 10 µM was -9.92%.

`CCc1nc(C)c(C(C)N(C)CCc2ccncc2)s1` (stereo unspecified): the cytotoxicity at 10 µM is 23.5%. Next, `COc1ccc(NC(=O)CN2CCCCC2C2OCCO2)cc1` (stereo unspecified): 30.9%. For `O=C(NC1CCN(C2CC2)CC1)NC1CCOc2ccc(Br)cc21` (stereo unspecified), the cytotoxicity at 10 µM was -3.43%. Turning to `CN(Cc1ccco1)Cc1ccccc1CNC(=O)c1csnn1`, the cytotoxicity at 10 µM stood at 7.88%. Next, `CCOCC(O)CN1CCN(C(=O)c2ccc(N(C)C)nc2)CC1` (stereo unspecified): -5.18%. In the case of `CN(Cc1cnn(C)c1)C(=O)c1ccnc(OC2CCC2)c1`, the cytotoxicity at 10 µM was determined as 3.82%. On to `Cn1ncc2c(=O)[nH]c(CN3CCCc4cc(F)cc(F)c43)nc21`, for which the cytotoxicity at 10 µM was -1.76%. Turning to `CCC(C)NC(=O)CS(=O)(=O)Cc1nc(-c2cccs2)no1` (stereo unspecified), the cytotoxicity at 10 µM worked out at 2.04%.

On to `N#CCCN(Cc1ccccn1)Cn1cc(Cl)cn1`, for which the cytotoxicity at 10 µM amounted to 1.49%. Next, `CS(=O)(=O)NCC1(c2ccccc2Br)CC1`: -5.51%. Next, `CN(C)S(=O)(=O)NCC1(c2ccccc2Br)CC1`: 1.94%; `Cc1nc(-c2ccccc2)n(CC(=O)NC(C2CC2)C2CC2)n1`: 11%. With `COc1ccc(CSc2nnc(N)n2C2CC2)cc1Cl` the figure was 0.00426%; with `CCC(C)NS(=O)(=O)c1ccc(C(=O)N(C)C2(C#N)CCC2)cc1` (stereo unspecified), 16.1%; with `OC(COCc1ccccc1F)CN1CCC(Cn2cccn2)CC1` (stereo unspecified), -10.2%. For the compound `Cc1cnc(NCc2ccc(S(=O)(=O)N(C)C(C)C)cc2)nc1C`, the cytotoxicity at 10 µM was found to be 10.2%.

Take `Cc1cc(C(C)NCCN2CCC(N(C)C)CC2)c(C)s1` (stereo unspecified): the cytotoxicity at 10 µM was -0.85%. With `Cc1cc(NCCOCCS(C)(=O)=O)nc2ccccc12`, the cytotoxicity at 10 µM was 4.4%. Next, `CCOC1CCN(CCc2nc(-c3cccc(Cl)c3)no2)CC1`: -0.139%; `NC(=O)CCCNC(=O)COc1ccccc1C(F)(F)F`: 2.49%. With `Cn1cc(CN2CCC[C@]3(C[C@H](Oc4ccccn4)CO3)C2)cn1` the figure was 5.44%. Next, `CC(C)(C)CC(=O)N1C[C@H]2CCN[C@H]2C1`: 4.19%; `CNC(=O)[C@H]1C[C@@H]2CN(C(=O)c3cncc(C)c3)C[C@@H]2N1C`: -107%; `Cc1ccc(NC(=O)N2CCC3(CCC(C(=O)N(C)C)O3)CC2)cc1` (stereo unspecified): -99.2%. `NC(=O)Cn1ccnc1C1CCCN(Cc2ccccc2OC(F)F)C1` (stereo unspecified): the cytotoxicity at 10 µM is -22%. For the compound `COCCc1ncc(CN2CCC3(CCCN(CC4CC4)C3)C2)cn1` (stereo unspecified), the cytotoxicity at 10 µM is -4.07%. Next, `CCc1cnc(C)nc1NCc1cnc2c(c1)CCC2`: 8.83%; `COc1cc(CN2CC(=O)N(c3ccc(C)cc3)CC2C)cc(OC)c1` (stereo unspecified): 1.28%.

On to `CN(CCc1noc(C2CC2)n1)C(=O)CCc1cc2n(n1)CCCNC2`, for which the cytotoxicity at 10 µM is -0.645%. In the case of `Cc1cc(C)nc(NCc2nnc3n2CCCCC3)n1`, the cytotoxicity at 10 µM was -10.6%.

Consider `Cc1cc(C)n(C2CCN(C(=O)CN3C(=O)CSc4ccccc43)C2)n1` (stereo unspecified), for which the cytotoxicity at 10 µM was -15.3%. Turning to `CCN1CCCC(c2c(-c3ccccc3)ncn2Cc2cccnc2)C1` (stereo unspecified), the cytotoxicity at 10 µM was -6.75%.

Consider `Fc1cccc(-c2cccc(N3CCC(NC4CCCOC4)CC3)c2)c1` (stereo unspecified), for which the cytotoxicity at 10 µM amounted to 12%. Next, `CC(C)c1noc(Cn2ncn3cccc3c2=O)n1`: -4.1%.

With `O=C(c1cc(F)cc(Cl)c1)N1CCN(CCO)[C@@H]2CS(=O)(=O)C[C@@H]21`, the cytotoxicity at 10 µM was -2.24%.

Consider `CCCc1cc(C(=O)N(C)Cc2cnn(-c3cccc(OC)c3)c2)[nH]n1`, for which the cytotoxicity at 10 µM was -2.4%. On to `CCN1CC2(CCC1=O)CCN(Cc1nncn1C(C)C)CC2`, for which the cytotoxicity at 10 µM amounted to 8.39%.

Take `CN(Cc1ccncc1)CC(c1cccs1)N1CCOCC1` (stereo unspecified): the cytotoxicity at 10 µM is -15.7%. With `COc1ccc(Cl)cc1NCC(=O)NCCc1ccccn1` the figure was -8.26%; with `CC(C)CCN(C)C(=O)c1nc(S(C)(=O)=O)n2ccccc12`, -9.91%. Next, `CC(Cn1ccnc1)NC(=O)NCCc1ccccn1` (stereo unspecified): -6.05%. Next, `COc1ccc(C2=CCN(C(=O)CN(C)CC(C)C#N)CC2)cc1` (stereo unspecified): -9.52%; `Cc1ccn(-c2ccc(C(=O)N3CCCC(n4ccnc4)C3)cc2)n1` (stereo unspecified): -8.31%; `CCN(Cc1cccc2c1OCO2)C(=O)Nc1ccncc1`: 2.58%. As to `Cn1nc(C2CCN(C(=O)Cc3cccc(F)c3)CC2)c2cccnc21`, the cytotoxicity at 10 µM was -0.439%.

For the compound `Fc1ccc(CN2CCCn3nnc(COCC4CC4)c3C2)cc1`, the cytotoxicity at 10 µM is -109%. With `CO[C@@H]1CCN(Cc2cccs2)[C@@H]2CN(Cc3ccncc3)C[C@@H]21` the figure was 3.93%; with `O=C(c1ccoc1)N1CCOC2(COCCN(c3ncccn3)C2)C1` (stereo unspecified), -98.4%; with `Cc1nc(COC[C@@H]2CC[C@H]3[C@H](CCN3c3ncccn3)O2)cs1`, 2.19%.

As for `OC1CCN(Cc2c(C3CCCNC3)[nH]c3ncccc23)CC1` (stereo unspecified), the cytotoxicity at 10 µM is -0.542%. With `COc1cccc(CN2CCC3(COCc4cnc(N(C)C)nc43)C2)c1` (stereo unspecified) the figure was 11.2%.

On to `CCS(=O)(=O)Nc1ccc2c(c1)C1(CCOCC1)CN2C`, for which the cytotoxicity at 10 µM was -107%. Next, `COc1ccc2ccccc2c1CNCC1CCS(=O)(=O)C1` (stereo unspecified): 4.51%. With `Cn1cc(-c2ncc3c(c2C(=O)O)CCN(CC2CC2)C3)cn1`, the cytotoxicity at 10 µM was -104%. With `Cc1noc(C)c1CN1CCc2c(CNc3nccs3)n[nH]c2C1` the figure was 5.28%.

With `CS(=O)(=O)N1CCc2ccc(=O)n(CCN3CCCC3)c2CC1`, the cytotoxicity at 10 µM stood at 0.108%. With `Cc1nnsc1CN1C[C@@H]2CC[C@H]1CN(Cc1ccccc1)C2` the figure was 0.929%.
